Measurements published in ChEMBL document CHEMBL3045405, “Enantioselective oxidative damage of chiral pesticide dichlorprop to maize” (J Agric Food Chem, 2011).

What was measured:
[1] = Phytotoxicity against Zea mays (maize) assessed as inhibition of seed germination at 0.1 mg/L and at 27 degC in the dark for 3 days; details: in vivo
Zea mays [2] = experiment: Induction of SOD activity in Zea mays (maize) root at 0.02 mg/L measured after 3 days; format: organism-based; details: in vivo, 72 h
Method in brief: (§1)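 Maize roots after 3 days' exposure to DCPP enantiomers (0–1.0 mg L-1, test solutions renewed daily). Fresh roots (1.0 g) homogenized on ice in 0.05 M sodium phosphate buffer pH 7.8 with 1% (w/v) polyvinylpyrrolidone, then centrifuged 10 000 rpm, 10 min, 4 °C. The supernatant was used for enzyme assays, with protein by Bradford (BSA standard). Mean ± SEM of three replicate cultures.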

[3] = Phytotoxicity against Zea mays (maize) assessed as inhibition of root length at 0.5 mg/L and at 25 degC/20 degC day/night temperature 14 hr photoperiod for 3 days; format: organism-based; details: in vivo
Method in brief: (§2)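 Maize seeds were surface-sterilized in 3% H2O2 for 10 min and germinated on moist filter paper at 27 °C in the dark. Seedlings were exposed to (rac)-, (S)- or (R)-DCPP in sterile deionized water (0–1.0 mg L-1), with solutions renewed daily, at 80% relative humidity and repositioned daily. Fresh weight, root length and shoot height were compared with the water control after 3 days.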

[4] = Phytotoxicity against Zea mays (maize) assessed as inhibition of shoot height at 1 mg/L and at 25 degC/20 degC day/night temperature 14 hr photoperiod for 3 days; format: organism-based; details: in vivo
Method in brief: as §2

[5] = Phytotoxicity against Zea mays (maize) assessed as inhibition of seed germination at 0.02 mg/L and at 27 degC in the dark for 3 days; details: in vivo
[6] = Phytotoxicity against Zea mays (maize) assessed as inhibition of fresh weight at 0.1 mg/L and at 25 degC/20 degC day/night temperature 14 hr photoperiod for 3 days; format: organism-based; details: in vivo
Method in brief: as §2

[7] = Phytotoxicity against Zea mays (maize) assessed as inhibition of shoot height at 0.05 mg/L and at 25 degC/20 degC day/night temperature 14 hr photoperiod for 3 days; format: organism-based; details: in vivo
Method in brief: as §2

Zea mays [8] = experiment: Induction of hydroxyl radical production in Zea mays (maize) root assessed as PBN adducts formation at 1 mg/L measured after 3 days by EPR analysis; format: organism-based; details: in vivo, 72 h
Method in brief: (§3)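 Roots of maize exposed for 3 days were rinsed in ice-cold 0.1 M CaCl2. Under nitrogen, 0.5 g was homogenized with 1.0 mL of fresh 100 mM PBN in DMSO, incubated 37 °C for 15 min, and centrifuged 4500 rpm, 3 min, 4 °C. Signal expressed relative to control.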

[9] = Phytotoxicity against Zea mays (maize) assessed as inhibition of shoot height at 0.1 mg/L and at 25 degC/20 degC day/night temperature 14 hr photoperiod for 3 days; format: organism-based; details: in vivo
Method in brief: as §2

[10] = Phytotoxicity against Zea mays (maize) assessed as inhibition of fresh weight at 0.02 mg/L and at 25 degC/20 degC day/night temperature 14 hr photoperiod for 3 days; format: organism-based; details: in vivo
Method in brief: as §2

Zea mays [11] = experiment: Induction of POD activity in Zea mays (maize) root at 0.02 mg/L measured after 3 days; format: organism-based; details: in vivo, 72 h
Method in brief: as §1

[12] = Phytotoxicity against Zea mays (maize) assessed as inhibition of seed germination at 1 mg/L and at 27 degC in the dark for 3 days; details: in vivo
[13] = Phytotoxicity against Zea mays (maize) assessed as inhibition of seed germination at 0.5 mg/L and at 27 degC in the dark for 3 days; details: in vivo
[14] = Phytotoxicity against Zea mays (maize) assessed as inhibition of root length at 0.05 mg/L and at 25 degC/20 degC day/night temperature 14 hr photoperiod for 3 days; format: organism-based; details: in vivo
Method in brief: as §2

[15] = Phytotoxicity against Zea mays (maize) assessed as inhibition of fresh weight at 0.05 mg/L and at 25 degC/20 degC day/night temperature 14 hr photoperiod for 3 days; format: organism-based; details: in vivo
Method in brief: as §2

[16] = Phytotoxicity against Zea mays (maize) assessed as inhibition of shoot height at 0.5 mg/L and at 25 degC/20 degC day/night temperature 14 hr photoperiod for 3 days; format: organism-based; details: in vivo
Method in brief: as §2

[17] = Phytotoxicity against Zea mays (maize) assessed as inhibition of fresh weight at 0.5 mg/L and at 25 degC/20 degC day/night temperature 14 hr photoperiod for 3 days; format: organism-based; details: in vivo
Method in brief: as §2

[18] = Phytotoxicity against Zea mays (maize) assessed as inhibition of shoot height at 0.02 mg/L and at 25 degC/20 degC day/night temperature 14 hr photoperiod for 3 days; format: organism-based; details: in vivo
Method in brief: as §2

[19] = Phytotoxicity against Zea mays (maize) assessed as inhibition of fresh weight at 1 mg/L and at 25 degC/20 degC day/night temperature 14 hr photoperiod for 3 days; format: organism-based; details: in vivo
Method in brief: as §2

[20] = Phytotoxicity against Zea mays (maize) assessed as inhibition of root length at 0.1 mg/L and at 25 degC/20 degC day/night temperature 14 hr photoperiod for 3 days; format: organism-based; details: in vivo
Method in brief: as §2

[21] = Phytotoxicity against Zea mays (maize) assessed as inhibition of root length at 1 mg/L and at 25 degC/20 degC day/night temperature 14 hr photoperiod for 3 days; format: organism-based; details: in vivo
Method in brief: as §2

Zea mays [22] = experiment: Induction of hydroxyl radical production in Zea mays (maize) root assessed as ROS adducts formation at 1 mg/L measured after 3 days by EPR analysis; format: organism-based; details: in vivo, 72 h
Method in brief: as §3

[23] = Phytotoxicity against Zea mays (maize) assessed as inhibition of root length at 0.02 mg/L and at 25 degC/20 degC day/night temperature 14 hr photoperiod for 3 days; format: organism-based; details: in vivo
Method in brief: as §2

[24] = Phytotoxicity against Zea mays (maize) assessed as inhibition of seed germination at 0.05 mg/L and at 27 degC in the dark for 3 days; details: in vivo
Zea mays [25] = experiment: Induction of POD activity in Zea mays (maize) root at 0.05 mg/L measured after 3 days; format: organism-based; details: in vivo, 72 h
Method in brief: as §1

Zea mays [26] = experiment: Induction of POD activity in Zea mays (maize) root at 0.1 mg/L measured after 3 days; format: organism-based; details: in vivo, 72 h
Method in brief: as §1

Compound	inhibition at 72 h, 0.1 mg/L [1]	Activity (Zea mays [2])	inhibition at 72 h, 0.5 mg/L [3]	inhibition at 72 h, 1 mg/L [4]	inhibition at 72 h, 0.02 mg/L [5]	inhibition at 72 h, 0.1 mg/L [6]	inhibition at 72 h, 0.05 mg/L [7]	Activity (Zea mays [8])	inhibition at 72 h, 0.1 mg/L [9]	inhibition at 72 h, 0.02 mg/L [10]	inhibition at 72 h, 1 mg/L [12]	inhibition at 72 h, 0.5 mg/L [13]	inhibition at 72 h, 0.05 mg/L [14]	inhibition at 72 h, 0.05 mg/L [15]	inhibition at 72 h, 0.5 mg/L [16]	inhibition at 72 h, 0.5 mg/L [17]	inhibition at 72 h, 0.02 mg/L [18]	inhibition at 72 h, 1 mg/L [19]	inhibition at 72 h, 0.1 mg/L [20]	inhibition at 72 h, 1 mg/L [21]	further results
C[C@@H](Oc1ccc(Cl)cc1Cl)C(=O)O [(R)-DICHLORPROP]	16.1%	Toxic	38.4%	36.7%	6.64%	24.6%	5.27%	Toxic	8.61%	5.76%	41.4%	34.9%	23.5%	14.8%	20.7%	36.7%	3.52%	42.7%	26.6%	42%	Activity (Zea mays [11]): Toxic; Activity (Zea mays [22]): Toxic; inhibition at 72 h, 0.02 mg/L [23]: 14.3%; inhibition at 72 h, 0.05 mg/L [24]: 10.7%
CC(Oc1ccc(Cl)cc1Cl)C(=O)O (racemic) [RAC-DICHLORPROP]	12.2%	Non-toxic	36.7%	31.1%	3.57%	10%	4.02%	Toxic	7.9%	2.75%	31.7%	21.4%	19.3%	4.28%	17.6%	31.3%	2.14%	39.7%	24.5%	40.1%	Activity (Zea mays [25]): Toxic; Activity (Zea mays [22]): Toxic; inhibition at 72 h, 0.02 mg/L [23]: 12.7%; inhibition at 72 h, 0.05 mg/L [24]: 8.38%
C[C@H](Oc1ccc(Cl)cc1Cl)C(=O)O [(S)-DICHLORPROP]	9.67%	Non-toxic	34.9%	30.6%	2.1%	9.5%	3.12%	Toxic	6.28%	2.12%	21.9%	11.4%	17.3%	2.94%	15.9%	30.2%	2.06%	38.1%	22.7%	39.9%	Activity (Zea mays [22]): Toxic; inhibition at 72 h, 0.02 mg/L [23]: 11.4%; Activity (Zea mays [26]): Toxic; inhibition at 72 h, 0.05 mg/L [24]: 4.75%
